# Measured values from ChEMBL document CHEMBL1125085, “Synthesis and anticonvulsant activity of some new 2-substituted 3-aryl-4(3H)-quinazolinones” (J Med Chem, 1990).
# Where “and” joins values, the source holds several entries; their conditions need not be identical. Equal entries are not always repeated.
# What was measured:
# Mus musculus [1] = assay: Subcutaneous metrazole (scMet) test was conducted and median effective dose was determined at the time of peak anticonvulsant and sedative effect.; type: organism-based; details: in vivo
# Outline: (§1)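 Pentylenetetrazol (85 mg/kg in mice, 70 mg/kg in rats) was given subcutaneously in the posterior midline as a 0.5% solution. Compounds were in 30% PEG 400, dosed ip in male Carworth Farms no. 1 mice, or orally in mice and Sprague-Dawley rats. ED50 was read at time of peak effect, using groups of 8–16 animals and ≥3 doses giving 10–90% protection. Probit analysis gave 95% confidence intervals.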
# Mus musculus [2] = assay: Rotarod test was used to evaluate neurotoxicity in mice. Toxicity values are reported after 0.5 h.,toxicity at 300 mg/kg; Toxic; type: organism-based; design: dose 300 mg/kg; details: in vivo
# Mus musculus [3] = assay: (§2) Subcutaneous metrazole (scMet) test was conducted after Injecting intraperitoneally at the time of peak anticonvulsant in phase II test; type: functional
# Outline: (§3)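 Phase II testing in male Carworth Farms no. 1 mice, ip dosing in 30% PEG 400 (0.01 mL/g). Groups of 8–16 mice received a range of doses, giving at least three points in 10–90% protection. ED50 with 95% confidence interval was fitted by probit analysis at the time of peak effect. scMet used pentylenetetrazol 85 mg/kg sc.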
# Mus musculus [4] = assay: (§4) MES test was performed after Injecting intraperitoneally at the time of peak anticonvulsant effect in phase II test; type: functional; details: ip; outline: as §3
# Mus musculus [5] = species: Mus musculus; assay: Anticonvulsant activity was determined by injecting perorally in mice.(scMet) test was conducted; type: functional
# Outline: (§5)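 Oral dosing in mice, test solutions in 30% polyethylene glycol 400, 0.01 mL/g body weight. Groups of 8–16 mice received a range of doses until at least three points fell within 10–90% seizure protection.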
# Mus musculus [6] = species: Mus musculus; assay: Anticonvulsant activity was determined by injecting perorally in mice. Maximal electroshock seizure test was performed; type: functional; outline: as §5
# [7] = Dose Injected intraperitoneally that causes death 50% of the mice within 24 hr was reported as lethal dose 50. No deaths among eight test animals at 4000 mg/kg after 24 hr in phase III test; type: organism-based; design: dose 4000 mg/kg, route intraperitoneal; details: mouse, in vivo, ip
# Mus musculus [8] = species: Mus musculus; assay: Anticonvulsant activity was determined by injecting perorally in mice. Time taken to reach peak activity was reported; type: functional
# Outline: (§6)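 Time of peak effect, in hours, was found separately for anticonvulsant activity and for neurotoxicity. ED50 and TD50 were then determined at those times.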
# Mus musculus [9] = species: Mus musculus; assay: Anticonvulsant activity was determined by injecting perorally in mice. Time taken to reach peak toxicity was reported; type: organism-based; details: in vivo, po; outline: as §6
# [10] = Median toxic dose was measured at time of peak neurologic deficit in phase II test; type: organism-based; details: mouse, in vivo
# Outline: (§7)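 Mice dosed ip in 30% PEG 400. Minimal neurotoxicity was scored by rotorod at the time of peak neurologic deficit. Groups of 8–16 mice were used, with at least three points in the 10–90% range, and TD50 with 95% confidence interval was derived by probit analysis.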
# [11] = Neurotoxicity was determined by injecting perorally in mice. Median toxic dose was measured; type: toxicity, organism-based; details: mouse, in vivo, po
# Outline: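 Mice dosed orally in 30% PEG 400. Neurotoxicity was scored by rotorod at the time of peak neurologic deficit. Groups of 8–16 mice were used, with at least three points in the 10–90% range, and TD50 with 95% confidence interval was derived by probit analysis.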
# Rattus norvegicus [12] = species: Rattus norvegicus; assay: Anticonvulsant activity was determined by injecting perorally in rats. (scMet) test was conducted; type: functional
# Rattus norvegicus [13] = species: Rattus norvegicus; assay: Anticonvulsant activity was determined by injecting perorally in rats. MES test was performed; type: functional
# Rattus norvegicus [14] = species: Rattus norvegicus; assay: Anticonvulsant activity was determined by injecting perorally in rats. Time taken to reach peak toxicity was reported; type: organism-based; details: in vivo, po; outline: as §6
# [15] = Neurotoxicity was determined by injecting perorally in rats; type: toxicity, organism-based; details: rat, in vivo, po
# Outline: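 Rats dosed orally in 30% PEG 400. Neurotoxicity was assessed by positional sense and gait-and-stance tests at the time of peak deficit. TD50 with 95% confidence interval was derived by probit analysis from at least three dose points in the 10–90% range.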
# Rattus norvegicus [16] = species: Rattus norvegicus; assay: Anticonvulsant activity was determined by injecting perorally in rats. Time taken to reach peak activity was reported; type: functional; outline: as §6
# [17] = Protective index is the ratio of TD50 and ED50 values obtained in the maximal electroshock seizure (MES) test in phase II test; type: functional
# Outline: (§8)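 Protective index = TD50/ED50. Both values are medians from groups of 8–16 animals per dose, with at least three points in the 10–90% effect range, fitted by probit analysis. Each was taken at its own time of peak effect: seizure protection for ED50, neurologic deficit for TD50.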
# [18] = Protective index is the ratio of TD50 and ED50 values obtained in the subcutaneous metrazole (scMet) test in phase II test; type: functional; outline: as §8
# [19] = Time taken to reach peak activity was reported in phase II test; type: functional
# Outline: (§9)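 Male Carworth Farms no. 1 mice dosed ip in 30% polyethylene glycol 400 (0.01 mL/g). Seizure protection was tested by MES and by sc pentylenetetrazol (85 mg/kg, 0.5% solution, posterior midline); neurotoxicity was tested on the rotorod. Time of peak effect is given in hours. ED50 and TD50 were determined at that time in groups of 8–16 mice.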
# [20] = Time taken to reach peak toxicity was reported in phase II test; outline: as §9
# [21] = Anticonvulsant activity was determined by injecting perorally in mice. Protective index is the ratio of TD50 and ED50 values obtained in the maximal electroshock seizure (MES) test.; type: functional; outline: as §8
# [22] = Anticonvulsant activity was determined by injecting perorally in mice. Protective index is the ratio of TD50 and ED50 values obtained in the subcutaneous metrazole (scMet) test; type: functional; outline: as §8
# [23] = Anticonvulsant activity was determined by injecting perorally in rats. Protective index is the ratio of TD50 and ED50 values obtained in the maximal electroshock seizure (MES) test.; type: functional; outline: as §8
# [24] = Anticonvulsant activity was determined by injecting perorally in rats. Protective index is the ratio of TD50 and ED50 values obtained in the subcutaneous metrazole (scMet) test; type: functional; outline: as §8
# Mus musculus [25] = assay: Rotarod test was used to evaluate neurotoxicity in mice. Toxicity values are reported after 4.0 hr toxicity at 300 mg/kg; toxic; type: organism-based; design: dose 300 mg/kg; details: in vivo
# Mus musculus [26] = assay: Rotarod test was used to evaluate neurotoxicity in mice. Toxicity values are reported after 0.5 hr at 300 mg/kg; Toxic; type: organism-based; design: dose 300 mg/kg; details: in vivo
# Mus musculus [27] = species: Mus musculus; assay: Time taken to reach peak activity was reported; type: functional; outline: as §6
# [28] = (§10) Median toxic dose was measured at time of peak neurologic deficit; type: organism-based; details: mouse, in vivo; outline: as §7
# [29] = Protective index is the ratio of TD50 and ED50 values obtained in the maximal electroshock seizure (MES) test.; type: functional; outline: as §8
# [30] = Protective index is the ratio of TD50 and ED50 values obtained in the subcutaneous metrazole (scMet) test.; type: functional; outline: as §8
# Mus musculus [31] = species: Mus musculus; assay: (§11) Time taken to reach peak activity was reported.; type: functional
# Mus musculus [32] = species: Mus musculus; assay: (§12) Time taken to reach peak toxicity was reported.; type: organism-based; details: in vivo
# Mus musculus [33] = species: Mus musculus; assay: (§13) Median toxic dose was measured at time of peak neurologic deficit.; type: functional; outline: as §7
# [34] = as §10; type: ADME; outline: as §7
# Mus musculus [35] = assay: Subcutaneous metrazole (scMet) test was conducted and median effective dose was determined at the time of peak anticonvulsant and sedative effect; type: organism-based; details: in vivo; outline: as §1
# Mus musculus [36] = assay: as §2; type: ADME, organism-based; details: ip; outline: as §3
# Mus musculus [37] = assay: as §4; type: ADME, organism-based; details: ip; outline: as §3
# Mus musculus [38] = species: Mus musculus; assay: Anticonvulsant activity was determined by injecting perorally in mice. MES test was performed; type: functional; outline: as §5
# Mus musculus [39] = assay: Dose Injected intraperitoneally that causes loss of righting reflex in mice was reported as hypnotic dose (HD).; type: functional
# Outline: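 Mice dosed ip after a toxicity profile at TD50, 2× and 4× TD50, observed from 10 min to 24 h. HD50 is the dose causing loss of righting reflex in 50% of mice, with groups of eight mice scored at several times up to 24 h.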
# [40] = Dose Injected intraperitoneally that causes death 50% of the mice within 24 hr was reported as lethal dose 50 (LD50).; type: organism-based; details: mouse, in vivo, ip
# Mus musculus [41] = species: Mus musculus; assay: Anticonvulsant activity was determined by injecting perorally in mice. Time taken to reach peak toxicity was reported.; type: functional; outline: as §6
# Mus musculus [42] = species: Mus musculus; assay: Anticonvulsant activity was determined by injecting perorally in mice. Time taken to reach peak activity was reported.; type: functional; outline: as §6
# [43] = as §13; type: organism-based; details: mouse, in vivo; outline: as §7
# Rattus norvegicus [44] = species: Rattus norvegicus; assay: Anticonvulsant activity was determined by injecting perorally in rats. Time taken to reach peak toxicity was reported.; type: organism-based; details: in vivo, po; outline: as §6
# Rattus norvegicus [45] = species: Rattus norvegicus; assay: Anticonvulsant activity was determined by injecting perorally in rats. Time taken to reach peak activity was reported.; type: functional; outline: as §6
# [46] = as §11; type: functional
# [47] = as §12
smiles,measurement,setting,value
CCC1(C)CC(=O)NC1=O (stereo not drawn) [ETHOSUXIMIDE],ED50,Mus musculus [1],130.4 mg/kg
O=C(Cc1nc2ccccc2c(=O)n1-c1ccc(Br)cc1)c1ccncc1,Activity,Mus musculus [2],Toxic
Cc1ccccc1-n1c(CC(=O)c2ccncc2)nc2ccccc2c1=O,ED50,Mus musculus [3],100 mg/kg
same,ED50,Mus musculus [4],148 mg/kg
same,ED50,Mus musculus [5],15 mg/kg
same,ED50,Mus musculus [6],27.1 mg/kg
same,LD50 at 24 h,[7],> 4000 mg/kg
same,TPE,Mus musculus [8],2 h
same,TPE,Mus musculus [9],0.5 h
same,TD50,[10],561 mg/kg
same,TD50,[11],67.6 mg/kg
same,ED50,Rattus norvegicus [12],2.57 mg/kg
same,ED50,Rattus norvegicus [13],1.73 mg/kg
same,TPE,Rattus norvegicus [14],4 h
same,TD50,[15],2.89 mg/kg
same,TPE,Rattus norvegicus [16],4 h
same,PI,[17],3.8
same,PI,[18],5.6
same,TPE,[19],2 h
same,TPE,[20],2 h
same,PI,[21],2.5
same,PI,[22],4.5
same,PI,[23],1.7
same,PI,[24],1.1
O=C(Cc1nc2ccccc2c(=O)n1-c1ccccc1Br)c1ccncc1,Activity,Mus musculus [25],Toxic
same,Activity,Mus musculus [26],Toxic
same,ED50,Mus musculus [3],19 mg/kg
same,ED50,Mus musculus [4],136 mg/kg
same,TPE,Mus musculus [27],1 h
same,TD50,[28],> 2000 mg/kg
same,PI,[29],> 14.7
same,PI,[30],>105
O=C(Cc1nc2ccccc2c(=O)n1-c1ccccc1F)c1ccncc1,ED50,Mus musculus [3],50 mg/kg
same,ED50,Mus musculus [4],196 mg/kg
same,TPE,Mus musculus [31],2 h
same,TPE,Mus musculus [32],1 h
same,TD50,Mus musculus [33],832 mg/kg
same,PI,[29],4.2
same,PI,[30],16.6
Cc1ccccc1-n1c(C)nc2ccccc2c1=O [METHAQUALONE],TD50,[34],55 mg/kg
same,ED50,Mus musculus [35],33.5 mg/kg
O=C(Cc1nc2ccccc2c(=O)n1-c1ccccc1Cl)c1ccncc1,ED50,Mus musculus [36],14.5 mg/kg
same,ED50,Mus musculus [37],196 mg/kg
same,ED50,Mus musculus [5],2.53 mg/kg
same,ED50,Mus musculus [38],14.1 mg/kg
same,HD50,Mus musculus [39],1181 mg/kg
same,LD50 at 24 h,[40],> 3000 mg/kg
same,TPE,Mus musculus [41],0.5
same,TPE,Mus musculus [42],1
same,TD50,[43],262 mg/kg
same,ED50,Rattus norvegicus [12],3.09 mg/kg
same,ED50,Rattus norvegicus [13],1.44 mg/kg
same,TPE,Rattus norvegicus [44],4 h
same,TPE,Rattus norvegicus [45],4 h
same,TD50,[15],2.91 mg/kg
same,PI,[29],1.3 (2×) and 2
same,TPE,[46],2.5 h
same,TPE,[47],2.5 h
